In brackets after ≈: the same amount, converted by molar mass.
Legend:
BT-474 = assay: Cytotoxicity against human BT-474 cells; type: functional
Procedure, shortened: (§1)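 BT-474 breast cancer cells and nontumorigenic HMECs treated 48 h with concentrations up to 30 μM. CC50 derived from concentration–response viability plots. Values >30 μM assigned when viability fell by less than 50% of vehicle at 30 μM. Mean ± SEM, n ≥ 3.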

[1] = (§2) Cytotoxicity against HMECs; type: toxicity, cell-based, HMEC; conditions: human, HMEC cells; procedure, shortened: as §1
[2] = Aqueous kinetic solubility of the compound in PBS at pH 7.4 at 250 uM incubated for 24 hrs by UPLC/MS analysis; type: physicochemical; conditions: read-out: Kinetic_solubility
Procedure, shortened: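 Kinetic solubility measured in phosphate-buffered saline, pH 7.4. Mean of at least two independent experiments, each run in two technical replicates.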

[3] = Metabolic stability in mouse liver microsomes assessed as half life preincubated for 15 mins followed by NADPH addition and measured after 1 to 2 hrs by LC-MS/MS analysis; type: ADME, Microsome; conditions: time 75-135 min; for t1/2: microsomes; for half-life: liver microsomes
Procedure, shortened: (§3)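 Microsomal stability assessed in mouse, human, rat or dog liver microsomes with NADPH cofactor. Half-life and percent parent remaining at 60 and 120 min reported. Mean of at least two independent experiments, each in two technical replicates.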

[4] = Metabolic stability in mouse liver microsomes assessed as parent compound remaining preincubated for 15 mins followed by NADPH addition and measured after 1 hr by LC-MS/MS analysis; type: ADME, Microsome; conditions: time 75 min, read-out: Stability; procedure, shortened: as §3
[5] = Metabolic stability in mouse liver microsomes assessed as parent compound remaining preincubated for 15 mins followed by NADPH addition and measured after 2 hrs by LC-MS/MS analysis; type: ADME, Microsome; conditions: time 135 min, read-out: Stability; procedure, shortened: as §3
[6] = Metabolic stability in human liver microsomes assessed as half life preincubated for 15 mins followed by NADPH addition and measured after 1 to 2 hrs by LC-MS/MS analysis; type: ADME, Microsome; conditions: liver microsomes, time 75-135 min; procedure, shortened: as §3
[7] = Metabolic stability in human liver microsomes assessed as parent compound remaining preincubated for 15 mins followed by NADPH addition and measured after 1 hr by LC-MS/MS analysis; type: ADME, Microsome; conditions: time 75 min, read-out: Stability; procedure, shortened: as §3
[8] = Metabolic stability in human liver microsomes assessed as parent compound remaining preincubated for 15 mins followed by NADPH addition and measured after 2 hrs by LC-MS/MS analysis; type: ADME, Microsome; conditions: time 135 min, read-out: Stability; procedure, shortened: as §3
[9] = Metabolic stability in mouse liver microsomes assessed as half life preincubated for 15 mins followed by UDPGA addition and measured after 2 hrs by LC-MS/MS analysis; type: ADME, Microsome; conditions: time 135 min
Procedure, shortened: (§4)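 Mouse and human liver microsomes incubated with UDPGA cofactor. Half-life and percent parent remaining at 120 min reported. Mean of at least two independent experiments, each in two technical replicates.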

[10] = Metabolic stability in human liver microsomes assessed as parent compound remaining preincubated for 15 mins followed by UDPGA addition and measured after 2 hrs by LC-MS/MS analysis; type: ADME, Microsome; conditions: time 135 min, read-out: Stability; procedure, shortened: as §4
[11] = Metabolic stability in mouse liver microsomes assessed as half-life preincubated for 15 mins followed by UDPGA addition and measured after 2 hrs by LC-MS/MS analysis
[12] = Metabolic stability in human liver microsomes assessed as percent compound remaining preincubated for 15 mins followed by UDPGA addition and measured after 2 hrs by LC-MS/MS analysis
[13] = Metabolic stability in rat liver microsomes assessed as half life preincubated for 15 mins followed by NADPH addition and measured after 1 to 2 hrs by LC-MS/MS analysis; type: ADME, Microsome; conditions: liver microsomes, time 75-135 min; procedure, shortened: as §3
[14] = Metabolic stability in dog liver microsomes assessed as half life preincubated for 15 mins followed by NADPH addition and measured after 1 to 2 hrs by LC-MS/MS analysis; type: ADME, Canis lupus familiaris, Microsome; conditions: microsomes, time 75-135 min; procedure, shortened: as §3
[15] = Metabolic stability in rat liver microsomes assessed as parent compound remaining preincubated for 15 mins followed by NADPH addition and measured after 1 to 2 hrs by LC-MS/MS analysis; type: ADME, Microsome; conditions: time 75-135 min; procedure, shortened: as §3
HMEC = assay: as §2; type: toxicity, cell-based; conditions: human, hmec; procedure, shortened: as §1

SMILES | solubility kinetic at 24 h, 250 µM [2] | t1/2 [3] | remaining at 1 h [4] | remaining at 2 h [5] | half-life [6] | remaining at 1 h [7] | remaining at 2 h [8] | half-life [9] | remaining at 2 h [10] | t1/2 at 2 h [11] | percent compound remaining at 2 h [12] | half-life [3] | half-life [13] | t1/2 [14] | Stability [15] | CC50 (BT-474) | CC50 [1] | CC50 (HMEC)
CN1CC(Cc2cccc(CNC3(c4ccc(F)cc4)CCCC3)c2)C1 | > 250 µM | – | 63% | – | – | – | – | – | – | – | – | > 1 h | – | – | – | 13.4 µM | > 30 µM | –
CN1CC2(CC(Cc3cccc(CNC4(c5ccc(F)cc5)CCCC4)c3)C2)C1 | 232 µM (≈ 91.1 µg/mL) | 1.92 h | 70% | 49% | > 2 h | 82% | 66% | > 2 h | 95% | > 2 h | – | – | > 1 h | 0.883 h | 64% | 4.83 µM | > 30 µM | –
CN1CCC(Cc2cccc(CNC3(c4ccc(F)cc4Cl)CCCC3)c2)CC1 | 220 µM (≈ 91.3 µg/mL) | 0.183 h | – | – | – | – | – | – | – | – | – | – | – | – | – | 4.25 µM | – | 21 µM
COc1cc(F)ccc1C1(NCc2ccc(F)c(CC3CCN(C)CC3)c2)CCCC1 | > 250 µM | 1.15 h | 55% | 31% | > 2 h | 75% | 58% | > 2 h | 95% | > 2 h | – | – | – | – | – | 6.88 µM | > 30 µM | –
CN1CCC(Cc2cccc(CNC3(c4ccc(F)cc4)CCCC3)c2)C(F)(F)C1 (racemic) | 41 µM (≈ 17.1 µg/mL) | – | – | – | – | – | – | – | – | – | – | < 0.0833 h | – | – | – | 21.9 µM | > 30 µM | –
CN1CCC(Cc2cccc(CNC3(c4ccc(F)cc4O)CCCC3)c2)CC1 | 27 µM (≈ 10.7 µg/mL) | 0.7 h | 34% | 13% | – | – | – | > 2 h | > 95% | > 2 h | – | – | – | – | – | > 30 µM | > 30 µM | –
CN1CC2(CC(Cc3cccc(CNC4(c5ccc(F)c(F)c5)CCCC4)c3)C2)C1 | 226 µM (≈ 92.8 µg/mL) | 1.25 h | 56% | 32% | > 2 h | 84% | 65% | – | – | – | – | – | – | – | – | 2.99 µM | – | 14.8 µM
CN1CCC(Cc2cccc(CNC3(c4ccc(F)cc4)CCCC3)c2)CC1(C)C (racemic) | 239 µM (≈ 97.7 µg/mL) | – | 58% | – | – | – | – | – | – | – | – | > 1 h | – | – | – | 6.46 µM | > 30 µM | –

Continued, in another order:

solubility kinetic at 24 h, 250 µM [2] | t1/2 [3] | remaining at 1 h [4] | remaining at 2 h [5] | half-life [6] | remaining at 1 h [7] | remaining at 2 h [8] | half-life [9] | remaining at 2 h [10] | t1/2 at 2 h [11] | percent compound remaining at 2 h [12] | half-life [3] | half-life [13] | t1/2 [14] | Stability [15] | SMILES | CC50 (BT-474) | CC50 [1] | CC50 (HMEC)
> 250 µM | 1.45 h | 61% | 43% | > 2 h | 83% | 63% | > 2 h | 95% | > 2 h | 95% | – | – | – | – | CN1CCC(Cc2cc(CNC3(c4ccc(F)cc4)CCCC3)ccc2O)CC1 | 5.1 µM | > 30 µM | –
231 µM (≈ 96.2 µg/mL) | 0.967 h | 48% | 21% | > 2 h | 77% | 56% | – | – | – | – | – | – | – | – | CN1CCC(Cc2cc(CNC3(c4ccc(F)c(F)c4)CCCC3)ccc2F)CC1 | 3.52 µM | > 30 µM | –
246 µM (≈ 98 µg/mL) | 1.78 h | 68% | 46% | > 2 h | 75% | 53% | > 2 h | 95% | > 2 h | 95% | – | – | – | – | CN1CCC(Cc2ccc(F)c(CNC3(c4ccc(F)cc4)CCCC3)c2)CC1 | 5.45 µM | > 30 µM | –
